Measured values reported in ChEMBL document CHEMBL1127039, “Nonpeptide angiotensin II antagonists derived from 4H-1,2,4-triazoles and 3H-imidazo[1,2-b][1,2,4]triazoles” (J Med Chem, 1993).

Experiments:
[1] = target: T1, Type-1 angiotensin II receptor (Oryctolagus cuniculus, UniProt P34976); assay: Displacement of [125I]-Sar1-Ile8-A II at the rabbit aorta angiotensin II receptor, type 1; format: tissue-based
T1 sequence (P34976 whole entry): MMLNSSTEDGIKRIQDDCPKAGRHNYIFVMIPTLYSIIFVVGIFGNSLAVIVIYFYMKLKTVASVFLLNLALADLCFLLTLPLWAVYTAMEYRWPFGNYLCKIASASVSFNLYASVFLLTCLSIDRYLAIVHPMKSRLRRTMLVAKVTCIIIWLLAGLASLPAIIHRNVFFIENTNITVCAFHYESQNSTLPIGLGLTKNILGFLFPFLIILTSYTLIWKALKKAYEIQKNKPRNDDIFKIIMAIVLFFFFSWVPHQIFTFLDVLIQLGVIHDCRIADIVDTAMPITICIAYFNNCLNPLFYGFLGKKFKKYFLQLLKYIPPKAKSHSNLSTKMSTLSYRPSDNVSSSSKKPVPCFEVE
Summary of the method: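 Rabbit aorta membranes in 50 mM Tris-HCl pH 7.4, 5 mM MgCl2, 0.2 mg/mL bacitracin; 0.2% BSA only in original version. Nonspecific binding with 1 μM unlabeled Sar1Ile8-AII. Filtration, gamma counting. Duplicate tubes, five concentrations; IC50 from nonlinear regression of displacement curves, sometimes averaged over separate assays.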

[2] = test system: Rattus norvegicus; assay: Peak inhibition of A II pressor response in conscious normotensive rats after intravenous administration of 3 mg/kg of drug (2 animals treated); format: functional
Summary of the method: (§1)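 Male Sprague-Dawley rats (300–400 g) catheterized under methohexital, recovered overnight, conscious. Compound given iv (saline or NaHCO3/saline/water vehicle) or po, with food withheld for oral dosing. AII 0.1 μg/kg iv bolus given at -45, -30 and -15 min, then at 5–60 min and every 30 min afterwards. Peak percent inhibition of the AII ΔMAP response, averaged over at least two rats.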

[3] = test system: Rattus norvegicus; assay: Time from onset of action until significant (i.e., >= 30%) inhibition of pressor response no longer observed (3 mg/kg intravenous route); format: functional
Summary of the method: (§2)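 Same conscious-rat AII challenge protocol: AII 0.1 μg/kg iv boluses repeated after iv or po dosing, ΔMAP recorded. Duration is the time from onset until inhibition falls below 30% and stays below 30% for two further AII challenges. Averaged over at least two rats.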

[4] = test system: Rattus norvegicus; assay: Time from onset of action until significant (i.e., >= 30%) inhibition of pressor response no longer observed (1 mg/kg intravenous route).; format: functional; summary of the method: as §2
[5] = test system: Rattus norvegicus; assay: Peak inhibition of A II pressor response in conscious normotensive rats after intravenous administration of 1 mg/kg of drug (2 animals treated); format: functional; summary of the method: as §1

SMILES | IC50 [1] [nM] | other results
CCCCc1nc2ccccc2n1Cc1ccc(-c2ccccc2-c2nn[nH]n2)cc1 | 96 | –
CCCCc1nnc(SCc2ccc(C(=O)OC)cc2)n1Cc1ccc(-c2ccccc2-c2nn[nH]n2)cc1 | 120 | –
CCCSc1nnc(C(F)(F)F)n1Cc1ccc(NC(=O)c2ccccc2C(=O)O)cc1 | 2100 | –
CCSc1nnc(C(F)(F)F)n1Cc1ccc(NC(=O)c2ccccc2C(=O)O)cc1 | 4800 | –
CCCCc1nnc(SC(C(=O)OC)c2ccccc2)n1Cc1ccc(NC(=O)c2ccccc2C(=O)O)cc1 (centres undefined) | 6.1 | –
CCCCc1nnc(SCc2ccccc2CO)n1Cc1ccc(-c2ccccc2-c2nn[nH]n2)cc1 | 36 | –
CCCCc1nn2c(-c3ccccc3)cnc2n1Cc1ccc(-c2ccccc2-c2nn[nH]n2)cc1 | 220 | –
CCCCc1nnc(SCc2cccc(OC)c2)n1Cc1ccc(NC(=O)c2ccccc2C(=O)O)cc1 | 21 | –
CCCCc1nnc(SCc2ccccc2C)n1Cc1ccc(NC(=O)c2ccccc2C(=O)O)cc1 | 14 | inhibition in vivo at 3 mg/kg [2]: 56%; Duration [3]: 0.5 h
CCCCc1nnc(C(=O)NCc2ccccc2)n1Cc1ccc(-c2ccccc2-c2nnn[nH]2)cc1 | 57 | –
CCCCc1nnc(NCc2ccc(OC)cc2)n1Cc1ccc(-c2ccccc2-c2nnn[nH]2)cc1 | 780 | –
CCCCc1nnc(OCCc2ccccc2)n1Cc1ccc(-c2ccccc2-c2nnn[nH]2)cc1 | 63 | –
CCSc1nnc(COC)n1Cc1ccc(NC(=O)c2ccccc2C(=O)O)cc1 | 5200 | –
CCCCc1nc(Cl)c(CC(=O)OC)n1Cc1ccc(NC(=O)c2ccccc2C(=O)O)cc1 | 420 | –
CCSc1nnc(Cc2ccccc2)n1Cc1ccc(NC(=O)c2ccccc2C(=O)O)cc1 | 1000 | –
CCCCc1nnc(S(C)(=O)=O)n1Cc1ccc(-c2ccccc2-c2nn[nH]n2)cc1 | 400 | –
CCCCc1nn2cc(C)nc2n1Cc1ccc(-c2ccccc2-c2nnn[nH]2)cc1 | 55 | –
CCCCc1nnc(SCC(C)C)n1Cc1ccc(-c2ccccc2-c2nn[nH]n2)cc1 | 72 | –
CCCCc1nnc(SCc2ccccc2C(=O)OC)n1Cc1ccc(-c2ccccc2-c2nnn[nH]2)cc1 | 90 | –
CCCCc1nnc([S+]([O-])Cc2ccc(OC)cc2)n1Cc1ccc(-c2ccccc2-c2nnn[nH]2)cc1 (centres undefined) | 50 | –
CCCCc1nnc(SCc2ccccc2Cl)n1Cc1ccc(NC(=O)c2ccccc2C(=O)O)cc1 | 30 | –
CCCCc1nnc(SCc2cccc(OC)c2)n1Cc1ccc(-c2ccccc2-c2nn[nH]n2)cc1 | 94 | –
CCCCc1nnc([S+]([O-])Cc2ccc(OC)cc2)n1Cc1ccc(NC(=O)c2ccccc2-c2nn[nH]n2)cc1 (centres undefined) | 28 | –
CCCCc1nnc(-c2cccnc2)n1Cc1ccc(NC(=O)c2ccccc2C(=O)O)cc1 | 1700 | –
CCCCc1nn2cc(CC)nc2n1Cc1ccc(-c2ccccc2-c2nn[nH]n2)cc1 | 55 | –
CCCCc1nnc(SCc2cccc(C)c2)n1Cc1ccc(NC(=O)c2ccccc2C(=O)O)cc1 | 32 | –

SMILES | IC50 [1] [nM] | other results
CCCCc1nnc(SCc2cccc(C(=O)O)c2)n1Cc1ccc(NC(=O)c2ccccc2C(=O)O)cc1 | 15 | –
CCCCc1nnc(SCc2ccccc2Cl)n1Cc1ccc(-c2ccccc2-c2nnn[nH]2)cc1 | 110 | –
CCCCc1nnc(SCc2ccccc2C#N)n1Cc1ccc(NC(=O)c2ccccc2C(=O)O)cc1 | 60 | –
CCCCc1nnc(SCc2ccc(OC)cc2)n1Cc1ccc(-c2ccccc2-c2nnn[nH]2)cc1 | 31 | –
CCCCc1nnc(-c2ccncc2)n1Cc1ccc(NC(=O)c2ccccc2C(=O)O)cc1 | 1400 | –
CCCCc1nnc(SCc2ccccc2C)n1Cc1ccc(-c2ccccc2-c2nn[nH]n2)cc1 | 17 | –
CCCCc1nnc(SCC(=O)OC)n1Cc1ccc(NC(=O)c2ccccc2C(=O)O)cc1 | 330 | –
CCCCc1nnc(SCc2ccc(OC)cc2)n1Cc1ccc(NC(=O)c2ccccc2-c2nn[nH]n2)cc1 | 4.1 | Duration [4]: 0.2 h; inhibition in vivo at 1 mg/kg [5]: 70%
CCCCc1nnc(SCc2ccccc2-c2nn[nH]n2)n1Cc1ccc(-c2ccccc2-c2nn[nH]n2)cc1 | 1.4 | Duration [4]: 0.6 h; inhibition in vivo at 1 mg/kg [5]: 62%
CCCCc1nnc(OCc2ccccc2)n1Cc1ccc(-c2ccccc2-c2nn[nH]n2)cc1 | 370 | –
CCCCc1nnc(SCc2ccc(C)cc2)n1Cc1ccc(NC(=O)c2ccccc2C(=O)O)cc1 | 7.6 | inhibition in vivo at 3 mg/kg [2]: 50%; Duration [3]: 0.1 h
CCCCc1nnc(-c2ccccc2)n1Cc1ccc(NC(=O)c2ccccc2C(=O)O)cc1 | 930 | –
CCCCc1nnc(SCc2ccc(C(F)(F)F)cc2)n1Cc1ccc(NC(=O)c2ccccc2C(=O)O)cc1 | 42 | –
CCCCc1nnc([S+]([O-])Cc2ccc([N+](=O)[O-])cc2)n1Cc1ccc(-c2ccccc2-c2nnn[nH]2)cc1 (centres undefined) | 8.9 | –
CCCCc1nnc(C(=O)N(C)c2ccccc2)n1Cc1ccc(-c2ccccc2-c2nnn[nH]2)cc1 | 350 | –
CCCCc1nnc(SCc2cccc(Cl)c2)n1Cc1ccc(NC(=O)c2ccccc2C(=O)O)cc1 | 26 | –
CCSc1nnc(-c2ccccc2)n1Cc1ccc(NC(=O)c2ccccc2C(=O)O)cc1 | 1900 | –
CCCCc1nnc(-c2ccco2)n1Cc1ccc(NC(=O)c2ccccc2C(=O)O)cc1 | 1000 | –
CCCCc1nnc(SC)n1Cc1ccc(-c2ccccc2-c2nnn[nH]2)cc1 | 310 | –
CCCSc1nnc(Cc2ccccc2)n1Cc1ccc(NC(=O)c2ccccc2C(=O)O)cc1 | 380 | –
CCCCc1nn2c(C)c(-c3ccccc3)nc2n1Cc1ccc(-c2ccccc2-c2nnn[nH]2)cc1 | 13 | –
CCCCc1nnc([S+]([O-])Cc2ccccc2C(=O)O)n1Cc1ccc(-c2ccccc2-c2nnn[nH]2)cc1 (centres undefined) | 10 | –
CCCCc1nnc(SC(C(=O)O)c2ccccc2)n1Cc1ccc(NC(=O)c2ccccc2C(=O)O)cc1 (centres undefined) | 20 | –
CCCCc1nnc(SCC(=O)c2ccccc2)n1Cc1ccc(NC(=O)c2ccccc2C(=O)O)cc1 | 190 | –
CCCc1nnc(SCc2ccc(Cl)cc2)n1Cc1ccc(-c2ccccc2-c2nn[nH]n2)cc1 | 98 | –
CCCCc1nc(Cl)c(CO)n1Cc1ccc(-c2ccccc2C(=O)O)cc1 | 230 | –

SMILES | IC50 [1] [nM] | other results
CCCCCc1nnc(SCc2ccc(Cl)cc2)n1Cc1ccc(-c2ccccc2-c2nn[nH]n2)cc1 | 94 | –
CCCCc1nn2c(-c3ccccc3)c(C)nc2n1Cc1ccc(-c2ccccc2-c2nnn[nH]2)cc1 | 170 | –
CCCCc1nnc(SCc2ccccc2[N+](=O)[O-])n1Cc1ccc(-c2ccccc2-c2nnn[nH]2)cc1 | 130 | –
CCCSc1nnc(-c2ccccc2)n1Cc1ccc(NC(=O)c2ccccc2C(=O)O)cc1 | 1600 | –
CCCCc1nnc(SCC(=O)NC)n1Cc1ccc(NC(=O)c2ccccc2C(=O)O)cc1 | 720 | –
CCCCc1nnc(SC(CC)C(=O)OC)n1Cc1ccc(NC(=O)c2ccccc2C(=O)O)cc1 (centres undefined) | 300 | –
CCCCc1nn2c(C)c(C)nc2n1Cc1ccc(-c2ccccc2-c2nn[nH]n2)cc1 | 7.8 | –
CCCCc1nnc(SCc2ccc(Cl)cc2)n1Cc1ccc(NC(=O)c2ccccc2C(=O)O)cc1 | 6.8 | –
CCCSc1nnc(CCCc2ccccc2)n1Cc1ccc(NC(=O)c2ccccc2C(=O)O)cc1 | 320 | –
CCCSc1nnc(CSc2ccccc2)n1Cc1ccc(NC(=O)c2ccccc2C(=O)O)cc1 | 1200 | –
CCCCc1nnc(Sc2ccccc2)n1Cc1ccc(NC(=O)c2ccccc2C(=O)O)cc1 | 60 | –
CCCCc1nnc(SCc2ccc(C(=O)O)cc2)n1Cc1ccc(-c2ccccc2-c2nnn[nH]2)cc1 | 24 | –
CCCCc1nnc(SCc2cccc(C(=O)OC)c2)n1Cc1ccc(NC(=O)c2ccccc2C(=O)O)cc1 | 30 | –
CCCCc1nnc(SCc2ccc3ccccc3c2)n1Cc1ccc(NC(=O)c2ccccc2C(=O)O)cc1 | 49 | –
CCCCc1nnc(SCCO)n1Cc1ccc(NC(=O)c2ccccc2C(=O)O)cc1 | 480 | –
CCCCc1nnc(SCCc2ccccc2)n1Cc1ccc(NC(=O)c2ccccc2C(=O)O)cc1 | 70 | –
CCCCc1nnc(S)n1Cc1ccc(-c2ccccc2C(=O)O)cc1 | 860 | –
CCCCc1nnc(SCCc2ccccc2)n1Cc1ccc(-c2ccccc2-c2nnn[nH]2)cc1 | 35 | –
CCCc1nnc(SCc2ccccc2)n1Cc1ccc(NC(=O)c2ccccc2C(=O)O)cc1 | 120 | –
CCCCc1nnc(SCC2CCCCC2)n1Cc1ccc(-c2ccccc2-c2nn[nH]n2)cc1 | 36 | –
CCCCc1nnc(SCc2ccccc2C(=O)OC)n1Cc1ccc(NC(=O)c2ccccc2C(=O)O)cc1 | 14 | –
CCCCc1nnc(Sc2ccccc2)n1Cc1ccc(-c2ccccc2-c2nn[nH]n2)cc1 | 100 | –
CCCCc1nnc([S+]([O-])Cc2ccc(OC)cc2)n1Cc1ccc(NC(=O)c2ccccc2C(=O)O)cc1 (centres undefined) | 7.4 | –
CCCCc1nnc(NCc2ccc(Cl)cc2)n1Cc1ccc(-c2ccccc2-c2nn[nH]n2)cc1 | 140 | –
